# Assay outcomes deposited in PubChem by several laboratories.
# MPTP inh: inhibitors of mitochondrial permeability transition pore. 1.4% of 360,000 active. isolated mouse mitochondria, Ca2+ swelling absorbance, 30 min. inhibition, % at 10 µM;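 active means inhibition of 50% or more, scaled per plate between neutral and stimulator controls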;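 further: 0% = DMSO wells given calcium and 100% = 1 mM EGTA wells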
# Apaf-1 inh: blocks human Apaf-1 apoptosome activity; O14727; reconstituted apoptosome caspase-3 activity, DEVD-Rh110 fluorescence; inhibition, % at 20 µM; 0.71% of 330,000 active; active means inhibition of at least 40% at 20 µM;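 further: plate controls were DMSO wells for no effect and DEVD-CHO caspase inhibitor wells for full effect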
#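 Medium: Hepes buffer, pH 7.5 / System: biochemical Apaf-1 apoptosome reconstitution / Measured by: Rh110 fluorescence, excitation 480 nm, emission 540 nm / Times: compound with Apaf-1, dATP, procaspase-3 30 min, then 50 min reaction, room temperature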
# Granule exo inh: lytic granule exocytosis inhibition | AID 651702 | inhibition, % at 10 µM | 0.66% of 360,000 active | TALL-104 LAMP-1 surface exposure, flow cytometry; cells stimulated with thapsigargin and PMA;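 active means inhibition above about 55%, limit read from the data; inconclusive means no clear call, values can overlap the other calls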
# UBC13 polyUb: blocks human UBC13 polyubiquitin chain formation; P61088; TR-FRET; inhibition, % at 20 µM; 0.47% of 330,000 active; AID 485273; in the data active means inhibition above about 45%, passing the limit was not always enough; inconclusive means no clear call, values can overlap the other calls
# Target sequence (P61088 whole entry, looked up): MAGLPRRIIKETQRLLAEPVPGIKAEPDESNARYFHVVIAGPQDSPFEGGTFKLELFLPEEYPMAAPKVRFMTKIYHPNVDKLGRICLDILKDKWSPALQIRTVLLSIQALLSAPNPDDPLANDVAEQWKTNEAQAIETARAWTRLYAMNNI
# hiPSC survival: increases survival of single human iPS cells; hiPSC single-cell survival, ATPlite luminescence; 100% = ROCK inhibitor wells, 0% = DMSO; survival enhancement, % at 20 µM; 0.044% of 360,000 active; AID 602274; in the data active means survival enhancement above about 18%;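 further: cells exposed to compounds for 16 hours before the ATP read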
# beta cell repl: induces beta-cell replication in MIN6 cells; MIN6 cells proliferation, ATPlite luminescence, 48 h; cells starved in 0.2% serum; 100% = growth in 10% serum; proliferation, % at 10 µM; 0.29% of 330,000 active;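 active means compounds whose signal lies at least 3.5 SD above the mean of all wells on their plate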;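 further: 0% = DMSO-treated cells in low-serum medium and 100% = 10% serum control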
# Granule exo CP1: blocks lytic granule exocytosis; TALL-104 cells, LAMP-1 externalization, flow cytometry; stimulated with PMA plus thapsigargin; inhibition, % at 10 µM; shares compounds with Granule exo inh; 11% of 1,500 active; in the data active means inhibition above about 60%;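 further: 0% = stimulated vehicle wells and 100% = unstimulated wells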
# * = called active by the depositor; ? = inconclusive; · = no result given. A selection: hits, their analogues and other compounds. The true share with any hit is near 3%.
SMILES,MPTP inh,Apaf-1 inh,Granule exo inh,UBC13 polyUb,hiPSC survival,beta cell repl,Granule exo CP1
CCOP(=O)(Nc1cccc2oc(=O)c3ccccc3c12)OCC,0,·,-1,·,4,·,·
O=C(COc1ccc2c3c(c(=O)oc2c1)CCCC3)N1CCN(c2ccc(F)cc2)CC1,0,18,28,-4,0,-3,·
COc1ccc(Cl)c(-c2cc(C(=O)NCc3ccc(C(F)(F)F)cc3)[nH]n2)c1,10,·,97*,·,5,·,64*
Cc1ccc(NS(=O)(=O)c2ccc3c(c2)NC(=O)CO3)c(C)c1,0,10,-4,-2,0,-2,·
CCOC(=O)c1c(NC(=O)COc2ccccc2OCC)sc2c1CC(C)(C)NC2(C)C,30,29,68*,14,0,-7,100*
COc1ccc(CN(C)C(=O)CNC(=O)c2ccc3ccccc3c2)c(OC)c1,-2,12,-9,0,0,-3,·
CC(=O)Nc1sc(C)c(C)c1C(=O)OCCOc1ccccc1,0,20,52,7,0,-2,·
Cn1nc(C(C)(C)C)cc1NC(=O)C1(C)CCN1C(=O)c1ccccc1CCc1ccccc1 (stereo not drawn),1,·,98*,·,0,·,-4
CCOC(=O)c1c(NC(=O)COC(=O)c2ccc(C)s2)sc2c1CC(C)(C)NC2(C)C,-1,29,64*,34,0,-7,58
CC(=O)OCCCN(C)CC/C=C1/c2ccccc2CSc2ccccc21,2,9,62*,12,0,-4,-15
CC1=C(C(=O)N(C(C)C)C(C)C)CC(CC(=O)NC(c2ccccc2)c2ccccc2)C(=O)N1CCC1=CCCCC1 (stereo not drawn),0,·,10,·,3,·,·
COc1cccc(C(=O)NCCS(=O)(=O)N(C)Cc2ccccc2)c1,-2,7,1,7,0,0,·
O=C(Cc1ccc([N+](=O)[O-])cc1)Nc1cccc(C(=O)N2CCCCC2)c1,2,10,2,0,1,-4,·
CCOc1ccc(C2Nc3cccc4cccc(c34)N2)cc1OC,-2,22,56*,-34,-2,-3,-9
CN(Cc1ccccc1)C(=O)Cn1nnc(-c2ccccc2)c1COc1ccc2ccccc2c1,1,·,7,·,-1,·,·
CCOC(=O)C1(CCOc2ccccc2)CCN(Cc2ccc(O)c(OC)c2)CC1,3,-4,70*,0,0,-5,-10
CCOc1cccc2sc(N(CCN(C)C)C(=O)c3cc4ccccc4cc3OC)nc12,0,26,59*,14,0,-8,15
Cc1ccc(-c2nnc(N3CCCCCC3)c3ccccc23)cc1,2,29,66*,3,1,-4,-12
COc1ccc(CN2CCC(N(CCc3ccccc3)Cc3ccccc3)CC2)c(OC)c1,6,14,60*,6,0,-6,1
O=C(c1ccc2c(=O)n3c(nc2c1)CCC3)N1CCN(S(=O)(=O)c2cccc(F)c2)CC1,-2,4,-1,10,0,-1,·
O=[N+]([O-])c1ccc(NN=Cc2cccc(O)c2)nc1,1,·,-3,·,0,·,·
COc1cc(NC(=S)Nc2cccc(Cl)c2Cl)c(OC)cc1Cl,14,19,-6,-4,0,-6,·
CCOC(=O)[C@]12CCCC=C1N(Cc1ccco1)C(=O)[C@H](CC(=O)NCc1cccs1)C2,0,·,4,·,-1,·,·
COc1cccc(CN(C)C(=O)c2ccc(Oc3ccccc3)cc2)c1OC,1,-27,73*,2,0,0,27
COc1c(F)cccc1C1=CC(=O)C[C@H](c2ccc(F)cc2)C1,0,·,-5,·,-3,·,·
SMILES,MPTP inh,Apaf-1 inh,Granule exo inh,UBC13 polyUb,hiPSC survival,beta cell repl,Granule exo CP1
CC(C)C[C@@H]1COc2cc(N(C)CCO)ccc2S(=O)(=O)N1,-3,·,5,·,0,·,·
CCC1C(=O)C(CC)C(c2ccccc2)NC1c1ccccc1 (stereo not drawn),0,14,61*,3,1,3,-5
Cc1ccc(C)c(CN2C(=O)CSc3ccc(C(=O)NCC(C)CN4CCC(C)CC4)cc32)c1 (stereo not drawn),0,15,77*,11,0,0,4
O=C(NCCCN1CCOCC1)c1ccc(/C=C2\Oc3ccccc3N(Cc3ccccc3F)C2=O)cc1,0,27,63*,41,0,-8,-1
COC(=O)C1C(c2ccccc2)C(C(=O)OCc2ccco2)C1c1ccccc1 (stereo not drawn),0,12,69*,0,1,-4,27
CCC(C)[C@H](NC(=O)NCc1ccccc1)C(=O)O (stereo partly drawn),0,-7,100*,6,-2,-1,-11
CCCCn1c(-c2nonc2NC(=O)c2ccccc2Cl)nc2ccccc21,8,·,77*,·,0,·,-14
C[C@H](O)[C@@H]1CN2CCc3c([nH]c4ccc(-c5ccc6c(c5)OCO6)cc34)[C@@H]2C[C@@H]1N(C)C(=O)Nc1ccc(F)cc1,0,·,65*,·,-3,·,1
Cc1ccc(NC(=S)Nc2ccc3[nH]c(=O)[nH]c3c2)cc1,0,-11,3,4,-1,-1,·
Cc1nc2ccccc2n1CC(O)Cn1c2ccccc2c2ccccc21 (stereo not drawn),10,22,58*,28,-2,-5,-10
O=[N+]([O-])c1ccc(N2N=C(c3ccccc3)CC2c2ccccc2O)cc1 (stereo not drawn),43,28,58*,-81,1,-5,28
O=C(NCC(c1ccco1)N1CCN(c2ccccc2)CC1)C(=O)NC1CC1 (stereo not drawn),1,1,4,4,0,2,·
OC(CNCc1ccccc1)c1ccccc1 (stereo not drawn),1,-21,3,4,1,0,·
CCOC(=O)N1CCN(S(=O)(=O)c2ccc(C(=O)Nc3nc4ccccc4s3)cc2)CC1,43,-14,100*,-7,3,-1,-10
OC(CNCc1ccc(F)cc1)(c1ccc(F)cc1)c1ccc(F)cc1,7,2,0,7,-1,-5,·
